ChEMBL document CHEMBL1149126, “3-phenyl-6-(2-pyridyl)methyloxy-1,2,4-triazolo[3,4-a]phthalazines and analogues: high-affinity gamma-aminobutyric acid-A benzodiazepine receptor ligands with alpha 2, alpha 3, and alpha 5-subtype binding selectivity over alpha 1” (J Med Chem, 2004)

Experiments:
[1] = target: T1, GABA-A receptor; alpha-5/beta-3/gamma-2 (Homo sapiens) (UniProt P18507+P28472+P31644); assay: Partial agonistic activity against GABA-A receptor alpha-5-beta-3-gamma-2 subunits; assay type: functional
[2] = target: T2, GABA-A receptor; alpha-3/beta-3/gamma-2 (Homo sapiens, UniProt P18507+P28472+P34903); assay: Binding affinity for human GABA-A receptor alpha-3-beta-3-gamma-2 subunits in L(tk-) cells; assay type: cell-based
T2 sequence (P18507 whole entry): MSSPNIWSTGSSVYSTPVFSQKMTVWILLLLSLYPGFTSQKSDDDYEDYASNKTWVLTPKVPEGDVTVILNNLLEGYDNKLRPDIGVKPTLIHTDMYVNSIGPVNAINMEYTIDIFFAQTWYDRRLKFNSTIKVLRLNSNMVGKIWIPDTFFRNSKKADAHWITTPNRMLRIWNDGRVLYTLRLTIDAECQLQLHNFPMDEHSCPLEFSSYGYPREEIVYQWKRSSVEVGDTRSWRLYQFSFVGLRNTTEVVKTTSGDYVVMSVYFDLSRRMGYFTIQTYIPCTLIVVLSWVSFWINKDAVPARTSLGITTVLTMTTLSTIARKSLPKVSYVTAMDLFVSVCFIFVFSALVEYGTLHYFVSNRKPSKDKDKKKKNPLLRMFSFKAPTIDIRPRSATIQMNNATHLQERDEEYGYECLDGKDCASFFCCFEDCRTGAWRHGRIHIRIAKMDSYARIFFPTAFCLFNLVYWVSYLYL
T2 sequence (P28472 whole entry): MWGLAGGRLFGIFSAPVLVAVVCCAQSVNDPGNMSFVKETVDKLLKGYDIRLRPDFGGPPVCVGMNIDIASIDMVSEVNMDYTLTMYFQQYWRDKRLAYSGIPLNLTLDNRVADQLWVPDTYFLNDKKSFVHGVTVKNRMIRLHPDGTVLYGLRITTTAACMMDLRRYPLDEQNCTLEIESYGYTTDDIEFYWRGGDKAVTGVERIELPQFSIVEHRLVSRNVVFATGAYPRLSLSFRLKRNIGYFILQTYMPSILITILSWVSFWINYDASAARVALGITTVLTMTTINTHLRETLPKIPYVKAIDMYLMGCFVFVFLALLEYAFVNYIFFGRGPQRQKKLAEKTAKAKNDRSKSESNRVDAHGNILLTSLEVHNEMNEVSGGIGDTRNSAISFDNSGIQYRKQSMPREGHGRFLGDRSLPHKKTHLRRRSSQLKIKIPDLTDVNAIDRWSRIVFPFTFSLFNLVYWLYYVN
T2 sequence (P34903 whole entry): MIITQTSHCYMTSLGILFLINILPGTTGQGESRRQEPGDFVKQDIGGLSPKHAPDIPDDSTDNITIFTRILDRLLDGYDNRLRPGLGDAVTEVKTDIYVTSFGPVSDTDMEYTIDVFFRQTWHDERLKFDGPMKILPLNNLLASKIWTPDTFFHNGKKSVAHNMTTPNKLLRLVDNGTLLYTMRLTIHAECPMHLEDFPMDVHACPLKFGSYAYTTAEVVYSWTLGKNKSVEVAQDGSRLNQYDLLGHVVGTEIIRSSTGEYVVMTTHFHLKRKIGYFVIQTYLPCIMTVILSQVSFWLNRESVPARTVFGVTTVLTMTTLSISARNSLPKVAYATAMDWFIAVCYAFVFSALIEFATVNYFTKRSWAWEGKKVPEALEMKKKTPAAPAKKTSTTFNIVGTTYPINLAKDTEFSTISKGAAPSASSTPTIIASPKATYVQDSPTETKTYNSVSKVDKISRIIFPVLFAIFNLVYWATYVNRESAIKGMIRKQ

[3] = target: T3, GABA-A receptor; alpha-5/beta-3/gamma-2 (Homo sapiens, UniProt P18507+P28472+P31644); assay: Binding affinity for human GABA-A receptor alpha-5-beta-3-gamma-2 subunits in L(tk-) cells; assay type: cell-based
T3 sequence (P18507 whole entry): T2 sequence (P18507 whole entry)
T3 sequence (P28472 whole entry): T2 sequence (P28472 whole entry)
T3 sequence (P31644 whole entry): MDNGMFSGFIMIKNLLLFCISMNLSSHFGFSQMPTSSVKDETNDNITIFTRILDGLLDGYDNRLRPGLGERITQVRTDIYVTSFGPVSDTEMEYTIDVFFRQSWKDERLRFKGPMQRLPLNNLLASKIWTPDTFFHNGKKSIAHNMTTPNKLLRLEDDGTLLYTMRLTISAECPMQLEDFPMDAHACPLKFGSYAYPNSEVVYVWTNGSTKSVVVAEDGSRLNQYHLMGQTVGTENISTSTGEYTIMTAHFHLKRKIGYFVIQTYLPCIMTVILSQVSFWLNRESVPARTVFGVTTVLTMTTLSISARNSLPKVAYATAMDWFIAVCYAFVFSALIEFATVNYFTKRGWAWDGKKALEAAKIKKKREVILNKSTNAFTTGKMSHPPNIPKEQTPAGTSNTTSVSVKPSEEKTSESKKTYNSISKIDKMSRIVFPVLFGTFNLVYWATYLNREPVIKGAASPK

[4] = target: T4, GABA-A receptor; alpha-3/beta-3/gamma-2 (Homo sapiens) (UniProt P18507+P28472+P34903); assay: Partial agonistic activity against GABA-A receptor alpha-3-beta-3-gamma-2
[5] = target: T5, GABA-A receptor; alpha-1/beta-3/gamma-2 (Homo sapiens) (UniProt P14867+P18507+P28472); assay: Inverse agonistic activity against GABA-A receptor alpha-1-beta-3-gamma-2 subunits; assay type: functional
[6] = target: T6, GABA-A receptor; alpha-2/beta-3/gamma-2 (Homo sapiens, UniProt P18507+P28472+P47869); assay: Binding affinity for human GABA-A receptor alpha-2-beta-3-gamma-2 subunits in L(tk-) cells; assay type: cell-based
T6 sequence (P18507 whole entry): T2 sequence (P18507 whole entry)
T6 sequence (P28472 whole entry): T2 sequence (P28472 whole entry)
T6 sequence (P47869 whole entry): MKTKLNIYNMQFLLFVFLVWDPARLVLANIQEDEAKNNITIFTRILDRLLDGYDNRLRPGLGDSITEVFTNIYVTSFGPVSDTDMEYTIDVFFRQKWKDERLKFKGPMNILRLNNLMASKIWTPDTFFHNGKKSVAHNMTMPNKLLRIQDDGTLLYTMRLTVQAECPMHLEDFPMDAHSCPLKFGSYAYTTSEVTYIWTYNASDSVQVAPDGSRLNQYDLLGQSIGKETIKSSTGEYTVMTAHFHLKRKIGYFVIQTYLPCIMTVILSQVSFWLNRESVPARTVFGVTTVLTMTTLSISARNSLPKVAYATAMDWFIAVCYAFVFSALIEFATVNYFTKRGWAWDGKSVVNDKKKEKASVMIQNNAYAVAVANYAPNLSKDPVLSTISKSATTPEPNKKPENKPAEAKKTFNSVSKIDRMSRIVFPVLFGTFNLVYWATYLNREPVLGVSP

[7] = target: T7, GABA-A receptor; alpha-1/beta-3/gamma-2 (Homo sapiens, UniProt P14867+P18507+P28472); assay: Binding affinity for human GABA-A receptor alpha-1-beta-3-gamma-2 subunits in L(tk-) cells
T7 sequence (P14867 whole entry): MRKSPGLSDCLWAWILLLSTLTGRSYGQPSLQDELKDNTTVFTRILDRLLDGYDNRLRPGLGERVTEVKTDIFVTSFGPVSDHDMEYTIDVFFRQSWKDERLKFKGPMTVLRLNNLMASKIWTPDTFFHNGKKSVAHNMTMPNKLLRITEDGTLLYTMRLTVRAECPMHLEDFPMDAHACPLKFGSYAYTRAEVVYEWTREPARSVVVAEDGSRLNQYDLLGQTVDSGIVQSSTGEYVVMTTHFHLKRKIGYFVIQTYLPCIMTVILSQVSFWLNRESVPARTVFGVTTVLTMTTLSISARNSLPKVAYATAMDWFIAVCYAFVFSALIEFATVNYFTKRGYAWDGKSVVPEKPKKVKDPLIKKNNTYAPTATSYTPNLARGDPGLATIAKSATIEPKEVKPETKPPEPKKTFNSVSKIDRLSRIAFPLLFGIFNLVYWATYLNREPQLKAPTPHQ
T7 sequence (P18507 whole entry): T2 sequence (P18507 whole entry)
T7 sequence (P28472 whole entry): T2 sequence (P28472 whole entry)

[8] = Peak plasma concentration in rat at a dose of 3 mg/kg; assay type: ADME, organism-based; design: dose 3 mg/kg; details: read-out: Concentration
Procedure, shortened: (§1)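 Plasma concentrations were followed to derive peak level and half-life.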

[9] = Half-life in rat at a dose of 3 mg/kg; assay type: ADME, organism-based; design: dose 3 mg/kg; details: in vivo; procedure, shortened: as §1
[10] = target: T7, GABA-A receptor; alpha-1/beta-3/gamma-2; assay: Binding affinity for human GABA-A receptor alpha-4-beta-3-gamma-2 subunits in L(tk-) cells; assay type: cell-based
[11] = target: GABA-A receptor; alpha-2/beta-3/gamma-2 (Homo sapiens) (UniProt P18507+P28472+P47869); assay: Maximum percent change compared to GABA EC20 against GABA-A alpha-2-beta-3-gamma-2 receptor; assay type: functional
[12] = target: T5, GABA-A receptor; alpha-1/beta-3/gamma-2 (Homo sapiens); assay: Maximum percent change compared to GABA EC20 against GABA-A alpha-1-beta-3-gamma-2 receptor; assay type: functional
[13] = target: T4, GABA-A receptor; alpha-3/beta-3/gamma-2 (Homo sapiens); assay: Maximum percent change compared to GABA EC20 against GABA-A alpha-3-beta-3-gamma-2 receptor; assay type: functional
[14] = Oral bioavailability in rat at a dose of 3 mg/kg; assay type: ADME, organism-based; details: in vivo, read-out: Bioavailabiility; procedure, shortened: as §1
[15] = target: T1, GABA-A receptor; alpha-5/beta-3/gamma-2 (Homo sapiens); assay: Maximum percent change compared to GABA EC20 against GABA-A alpha-5-beta-3-gamma-2 receptor; assay type: functional

Row | Activity [1] [%] | Ki [2] [nM] | Ki [3] [nM] | Activity [4] [%] | Activity [5] [%] | Ki [6] [nM] | Ki [7] [nM] | Cmax [8] [ng/mL] | half-life [9] [h] | Ki [10] [nM] | Efficacy [11] [%] | Efficacy [12] [%] | Efficacy [13] [%] | bioavailability [14] [%] | Efficacy [15] [%] | Compound
1 | 26 | 3.1 | 0.92 | -13 | -15 | 9.7 | 32 | – | – | – | – | – | – | – | – | Cc1cccc(COc2nn3c(C4CC4)nnc3c3ccccc23)n1
2 | – | 12 | 1.2 | – | – | 26 | – | 179 | 1 | 71 | 23 | 51 | 38 | 33 | 18 | c1ccc(-c2nnc3c4c(c(OCc5ccccn5)nn23)C2CCC4CC2)cc1
